Data published in ChEMBL document CHEMBL1147810, “Novel combretastatin analogues endowed with antitumor activity” (J Med Chem, 2006).
Active and inactive are the calls of the source. The rule behind the calls is not given here.

Experiments:
BMEC = assay: Antiproliferative activity against bovine BMEC; format: functional, cell-based; conditions: Bos taurus
Outline: (§1)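 Cells plated, then exposed 24 h after seeding to graded drug concentrations for 24 h. Drug removed, 48 h recovery in drug-free medium, surviving cells stained with sulforhodamine B (OD 564). […] BMEC: primary bovine adrenal cultures in DMEM, 20% FCS, heparin, brain extract.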

HUVEC = assay: Antiproliferative activity against human HUVEC; format: functional, cell-based; outline: as §1
NCI-H460 [1] = assay: Antiproliferative activity against human H460 cells; format: functional, cell-based; outline: as §1
HCT-116 = assay: Antiproliferative activity against human HCT116 cells; format: functional, cell-based; outline: as §1
MeWo = assay: Antiproliferative activity against human MeWo cells; format: functional, cell-based; outline: as §1
MCF7 = assay: Antiproliferative activity against human MCF7 cells; format: functional, cell-based; outline: as §1
MCF7-DOX = assay: Antiproliferative activity against doxorubicin-resistant human MCF7-dx cells; format: functional, cell-based; outline: as §1
A2780 [2] = assay: Antiproliferative activity against human A2780 cells; format: functional, cell-based; outline: as §1
A2780 [3] = assay: Antiproliferative activity against doxorubicin-resistant human A2780-dx cells; format: functional, cell-based; outline: as §1
IGROV-1 = assay: Antiproliferative activity against human IGROV1 cells; format: functional, cell-based; outline: as §1
NCI-H460 [4] = assay: Antitumor activity in CD1 mice implanted with NCI-H460 xenografts at 60 mg/kg, po; format: functional, organism-based; parameters: dose 60 mg/kg; conditions: Homo sapiens
Outline: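 NCI-H460 cells (3.0 × 10⁶ in HBSS) injected sc into right flank of female CD-1 nude mice; groups of eight once tumors reached ~30 mg (day 5). Oral 60 mg/kg twice daily, 5 days/week for 3 weeks; controls got vehicle. Caliper volumes (length × width²/2) twice weekly; toxicity scored as % max body-weight loss; Mann-Whitney U test.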

NCI-H460 [5] = assay: Cell cycle arrest in NCI-H460 cells by accumulation at G1/0 phase cell at 3 nM post 24 hrs treatment; format: functional, Homo sapiens
NCI-H460 [6] = assay: Cell cycle arrest in NCI-H460 cells by accumulation at G1/0 phase cell at 3 nM post 24 hrs treatment and 24 hrs recovery; format: functional, Homo sapiens
NCI-H460 [7] = assay: Cell cycle arrest in NCI-H460 cells by accumulation at G1/0 phase cell at 3 nM post 24 hrs treatment and 48 hrs recovery; format: functional, Homo sapiens
NCI-H460 [8] = assay: Cell cycle arrest in NCI-H460 cells by accumulation at S phase cell at 3 nM post 24 hrs treatment
NCI-H460 [9] = assay: Cell cycle arrest in NCI-H460 cells by accumulation at G2/M phase cell at 3 nM post 24 hrs treatment
NCI-H460 [10] = assay: Cell cycle arrest in NCI-H460 cells by accumulation at S phase cell at 3 nM post 24 hrs treatment and 48 hrs recovery
NCI-H460 [11] = assay: Cell cycle arrest in NCI-H460 cells by accumulation at S phase cell at 3 nM post 24 hrs treatment and 24 hrs recovery
NCI-H460 [12] = assay: Cell cycle arrest in NCI-H460 cells by accumulation at G2/M phase cell at 3 nM post 24 hrs treatment and 24 hrs recovery
NCI-H460 [13] = assay: Cell cycle arrest in NCI-H460 cells by accumulation at G2/M phase cell at 3 nM post 24 hrs treatment and 48 hrs recovery

Work on `COc1cc(/C=C\c2cc(O)c3cc(C)oc3c2)cc(OC)c1OC` yielded an IC50 (BMEC) of 93 nM.

For `COc1cc(/C=C/c2cc(OC)c3ccoc3c2)cc(OC)c1OC`, the IC50 (BMEC) was 75000 nM.

`COc1cc(/C=C\c2cc(OC)c3ccoc3c2)cc(OC)c1OC` gave an IC50 (BMEC) of 7500 nM.

For `COc1cc(/C=C/c2cc(O)c3cc(-c4ccccc4)sc3c2)cc(OC)c1OC`, the IC50 (BMEC) was 38000 nM.

`COc1cc(/C=C\c2cc(O)c3cc(C)sc3c2)cc(OC)c1OC` showed an IC50 (BMEC) of 23 nM.

In the case of `COc1cc(/C=C/c2cc(O)c3cc(C)oc3c2)cc(OC)c1OC`, the IC50 (BMEC) is reported as 12300 nM.

Work on `COc1cc(/C=C\c2cc(OP(=O)(O)O)c3ccsc3c2)cc(OC)c1OC` yielded an IC50 (HUVEC) of 83 nM, an IC50 (NCI-H460 [1]) of 620 nM and an IC50 (HCT-116) of 3000 nM. The IC50 (MeWo) was 830 nM, the IC50 (MCF7) was 639 nM and the IC50 (MCF7-DOX) was 487 nM. For the same molecule, the IC50 (A2780 [2]) was 500 nM, the IC50 (A2780 [3]) was 750 nM and the IC50 (IGROV-1) was 1610 nM. The Activity (NCI-H460 [4]) was “Active” and the IC50 (BMEC) was 640 nM.

Work on `COc1cc(/C=C/c2cc(O)c3cc(C)sc3c2)cc(OC)c1OC` yielded an IC50 (BMEC) of 840 nM.

Molecule `COc1cc(/C=C\c2ccc3cc[nH]c3c2)cc(OC)c1OC` has an IC50 (BMEC) of 28 nM.

For `COc1cc(/C=C/c2cc(O)c3c(-c4ccccc4)csc3c2)cc(OC)c1OC`, the IC50 (BMEC) was > 20000 nM.

Molecule `COc1ccc(/C=C\c2cc(OC)c(OC)c(OC)c2)cc1O` [COMBRETASTATIN A4] has an IC50 (HUVEC) of 1.5 nM, an IC50 (HCT-116) of 1.9 nM and an IC50 (MeWo) of 4 nM. The IC50 (MCF7) was 2 nM, the IC50 (MCF7-DOX) was 2.3 nM and the IC50 (A2780 [2]) was 2.19 nM. For the same molecule, the IC50 (A2780 [3]) was 1.66 nM, the IC50 (IGROV-1) was 10.3 nM and the Activity (NCI-H460 [5]) was 8%. For the same molecule, the Activity (NCI-H460 [6]) was 62%, the Activity (NCI-H460 [7]) was 55% and the Activity (NCI-H460 [8]) was 12%. The Activity (NCI-H460 [9]) was 79%, the Activity (NCI-H460 [10]) was 18% and the Activity (NCI-H460 [11]) was 22%. The Activity (NCI-H460 [12]) was 16% and the Activity (NCI-H460 [13]) was 27%.

With `COc1cc(/C=C/c2cc(O)c3cc(-c4ccccc4)oc3c2)cc(OC)c1OC` the IC50 (BMEC) was > 20000 nM.

`COc1cc(/C=C/c2ccc3cc[nH]c3c2)cc(OC)c1OC` showed an IC50 (BMEC) of 1900 nM.

With `COc1cc(/C=C\c2cc(O)c3c(-c4ccccc4)csc3c2)cc(OC)c1OC` the IC50 (BMEC) was > 2000 nM.

`COc1cc(/C=C\c2cc(O)c3cc(-c4ccccc4)sc3c2)cc(OC)c1OC` was tested, and the IC50 (BMEC) was 23000 nM.

With `COc1cc(/C=C\c2cc(O)c3cc(-c4ccccc4)oc3c2)cc(OC)c1OC` the IC50 (BMEC) was > 2000 nM.
